ChEMBL document CHEMBL4382230, “Structure-activity relationships, biological evaluation and structural studies of novel pyrrolonaphthoxazepines as antitumor agents” (Eur J Med Chem, 2019)
In brackets after ≈: the same amount, converted by molar mass. Activity calls are given as the source filed them. The rule behind the calls is not given here.

Tests used:
HL-60 [1] = assay: Cell cycle arrest in human HL60 cells assessed as accumulation of cells at G2/M phase at 10 uM after 24 hrs by propidium iodide staining-based flow cytometric analysis; format: functional
Method in brief: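 HL-60 exposed to 10 μM for 24 h, vehicle 0.1% DMSO. Cells plated at 2×10^5 cells/mL, stained in PBS with 0.1% sodium citrate, 0.1% NP40 and propidium iodide for 30 min at room temperature in the dark. DNA content by flow cytometry; G2/M fraction reported.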

Tubulin (Homo sapiens) [2] = molecular target: T1, Tubulin (Homo sapiens) (UniProt P68371+Q9H4B7+P0DPH7+P68366+Q13509+Q71U36+P04350+Q3ZCM7+P07437+P68363+Q9BQE3+Q6PEY2+Q13885+Q9BVA1+Q9BUF5); assay: Inhibition of tubulin (unknown origin) polymerization at 27.5 uM measured over 70 mins by turbidity method; format: protein-complex assay
Method in brief: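 Tubulin at 25 µM in GAB buffer (10 mM sodium phosphate, 30% glycerol, 1 mM EGTA, 6 mM MgCl2, 1 mM GTP, pH 6.7) with 27.5 µM compound or DMSO vehicle. Turbidity is read at 355 nm for 70 min at 37 °C. Data are normalized to the initial stable absorbance plateau to correct for compound absorbance.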

[3] = Apparent solubility of compound in sodium phosphate buffer at 15 uM after 20 mins; format: physicochemical
A2780 = assay: Cytotoxicity against human A2780 cells after 48 hrs by MTT assay; format: functional, cell-based; conditions: A2780, 48 h
Method in brief: (§1)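 Cells seeded at 12,000 to 17,000 per well depending on line, incubated overnight, then given serial dilutions of ligand for 48 h. MTT at 2.5 mg/mL added for 4 h at 37 °C, formazan solubilized overnight (10% SDS, 45% dimethylformamide, pH 5.5), absorbance read at 595/690 nm. IC50 from log-dose response curves; mean ± SE of three independent assays.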

[4] = Cytotoxicity against human A2780AD cells after 48 hrs by MTT assay; format: functional, cell-based; method in brief: as §1
[5] = Ratio of IC50 for human A2780AD cells to IC50 for human A2780 cells; format: functional
Method in brief: (§2)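 Relative resistance: IC50 in the P-gp overexpressing resistant line divided by IC50 in the parental line. Both IC50s came from the 48 h MTT assay (serial dilutions, absorbance at 595/690 nm, log-dose response curves, three independent assays).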

NIH3T3 [6] = assay: Cytotoxicity against mouse NIH/3T3 cells after 48 hrs by MTT assay; format: cell-based; conditions: NIH3T3, 48 h; method in brief: as §1
NIH3T3 [7] = assay: Cytotoxicity against mouse NIH/3T3 cells harboring MDR G185 after 48 hrs by MTT assay; format: functional, cell-based; conditions: NIH3T3, 48 h; method in brief: as §1
[8] = Ratio of IC50 for mouse NIH/3T3 cells harboring MDR G185 to IC50 for mouse NIH/3T3 cells; method in brief: as §2
NB-4 [9] = assay: Cell cycle arrest in human NB4 cells assessed as accumulation of cells at G1 phase after 24 hrs by propidium iodide staining-based flow cytometric analysis; format: functional
Method in brief: (§3)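 NB4 cultured at 37 °C, 5% CO2 in RPMI-1640 with 10% heat-inactivated FBS. Treated at 50 and 100 nM, 1 and 10 μM for 24 h. Cells fixed/permeabilized in 70% ethanol overnight at 4 °C, then given RNase and 20 μg/ml PI for 30 min. Doublets excluded, 20,000 events per sample; cell-cycle phase distribution analysed.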

NB-4 [10] = assay: Cell cycle arrest in human NB4 cells assessed as accumulation of cells at G2/M phase at 50 to 10000 nM after 24 hrs by propidium iodide staining-based flow cytometric analysis; format: functional; method in brief: as §3
NB-4 [11] = assay: Cell cycle arrest in human NB4 cells at 50 to 10000 nM after 24 hrs by propidium iodide staining-based flow cytometric analysis; format: functional; method in brief: as §3
NB-4 [12] = assay: Induction of differentiation in human NB4 cells at 500 nM after 24 hrs in presence of ATRA by CD11c staining-based flow cytometric analysis; format: functional, cell-based
Method in brief: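 NB4 exposed to 0.5 μM compound together with 1 μM ATRA for 24 h. Cells stained with PE-conjugated CD11c (mouse IgG1-PE control) for 1 h at 4 °C in the dark, washed, resuspended in PBS with propidium iodide (0.25 μg/mL), then analysed by flow cytometry. Biological triplicates, mean ± S.E.M.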

HL-60 [13] = assay: Induction of autophagy in serum starved human HL60 cells assessed as increase in LC3B-2 levels at 10 uM after 105 mins in presence of lysosomal inhibitor chloroquine by immunoblot analysis; format: functional, cell-based
Method in brief: (§4)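 HL-60 in serum-supplemented RPMI 1640, or starved in Earle's Balanced Salts for 15 min beforehand, then treated with 10 μM compound with or without 40 μM chloroquine for 1 h 45 min or 16 h. LC3B-II measured by immunoblot, densitometry normalized to actin, three independent experiments, Student's T-test.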

HL-60 [14] = assay: Induction of autophagy in serum starved human HL60 cells assessed as increase in LC3B-2 levels at 10 uM after 105 mins by immunoblot analysis; format: functional, cell-based; method in brief: as §4
HL-60 [15] = assay: Induction of autophagy in human HL60 cells assessed as […] in LC3B-2 levels at 10 uM after 16 hrs in presence of lysosomal inhibitor chloroquine by immunoblot analysis; format: functional, cell-based; method in brief: as §4
Tubulin (Homo sapiens) [16] = molecular target: T1, Tubulin (Homo sapiens); assay: Displacement of podophyllotoxin from tubulin (unknown origin) by ultracentrifugation method; format: protein-complex assay
Tubulin (Homo sapiens) [17] = molecular target: T1, Tubulin (Homo sapiens); assay: Binding affinity to tubulin (unknown origin) by analytical ultracentrifugation
SCC-4 [18] = assay: Cytotoxicity against human SCC4 cells after 48 hrs by MTT assay; format: functional, cell-based; conditions: SCC-4, 48 h
Method in brief: (§5)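 Cells (NCI-H929 in RPMI-1640 GlutaMAX; SCC4 in DMEM GlutaMAX; 10% FBS, 37 °C, 5% CO2) treated with increasing concentrations for 48 h. IC50 is the mean of three independent experiments.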

NCI-H929 [19] = assay: Cytotoxicity against human NCI-H929 cells after 48 hrs by MTT assay; format: functional, cell-based; conditions: NCI-H929, 48 h; method in brief: as §5
Ca9-22 [20] = assay: Cytotoxicity against human Ca9-22 cells after 24 hrs by MTT assay; format: functional, cell-based; conditions: Ca9-22, 24 h
Ca9-22 [21] = assay: Cytotoxicity against human Ca9-22 cells after 48 hrs by MTT assay; format: functional, cell-based; conditions: Ca9-22, 48 h
Ca9-22 [22] = assay: Cytotoxicity against human Ca9-22 cells after 72 hrs by MTT assay; format: functional, cell-based; conditions: Ca9-22, 72 h
SCC-4 [23] = assay: Induction of apoptosis in human SCC4 cells at 50 uM after 48 hrs by Annexin V/propidium iodide staining-based flow cytometric analysis relative to control; format: functional
Method in brief: (§6)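 Seeding density: NCI-H929 and Ca9.22 at 30×10^4 cells/mL, SCC4 at 15×10^4 cells/mL. Cells exposed 48 h to compound (500 nM; 50 μM in SCC4 for one compound) or vehicle (1% EtOH v/v). Annexin V/PI staining, flow cytometry, 10,000 cells gated on vehicle-treated cells. Three independent experiments, mean ± S.E.M, T-test.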

Ca9-22 [24] = assay: Induction of apoptosis in human Ca9-22 cells at 500 nM after 48 hrs by Annexin V/propidium iodide staining-based flow cytometric analysis relative to control; format: functional, cell-based; method in brief: as §6
A549 = assay: Cytotoxicity against human A549 cells assessed as reduction in cell survival at 0.1 to 10 uM after 18 hrs by MTT assay; format: functional, cell-based
Method in brief: (§7)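 Seeded at 2,500 cells/well in medium with 10% serum. After adhesion, exposed to 0.1, 1 and 10 μM in medium with 5% serum for 18 h. Medium then replaced with fresh medium containing 1.2 mM MTT for 4 h; formazan dissolved in DMSO, absorbance at 540 nm. Results given as % of basal response.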

B16-F10 = assay: Cytotoxicity against mouse B16F10 cells assessed as reduction in cell survival at 0.1 to 10 uM after 18 hrs by MTT assay; format: functional, cell-based; method in brief: as §7
PC-9 [25] = assay: Cytotoxicity against human PC9 cells assessed as reduction in cell survival at 0.1 to 10 uM after 18 hrs by MTT assay; format: functional, cell-based; method in brief: as §7
HCC827 [26] = assay: Cytotoxicity against human HCC827 cells assessed as reduction in cell survival at 0.1 to 10 uM after 18 hrs by MTT assay; format: functional, cell-based; method in brief: as §7
HCC827 [27] = assay: Cytotoxicity against human HCC827 cells assessed as reduction in cell survival at 0.1 to 10 uM after 50 to 60 hrs by MTT assay; format: functional, cell-based
PC-9 [28] = assay: Induction of apoptosis in human PC9 cells assessed as increase in caspase-3 expression at 10 uM after 18 hrs by Western blot analysis; format: functional, cell-based
Method in brief: (§8)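 PC9 and HCC827 maintained in DMEM with 10% FBS, then exposed to 10 μM compound for 18 h in 5% serum. Caspase 3 activation and cell cycle proteins examined by western blot.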

PC-9 [29] = assay: Induction of apoptosis in human PC9 cells assessed as increase in p21 expression at 10 uM after 18 hrs by Western blot analysis; format: functional, cell-based; method in brief: as §8
PC-9 [30] = assay: Induction of apoptosis in human PC9 cells assessed as reduction in cyclin D1 expression at 10 uM after 18 hrs by Western blot analysis; format: functional, cell-based; method in brief: as §8
HCC827 [31] = assay: Induction of apoptosis in human HCC827 cells assessed as increase in caspase-3 expression at 10 uM after 18 hrs by Western blot analysis; format: functional, cell-based; method in brief: as §8
HCC827 [32] = assay: Induction of apoptosis in human HCC827 cells assessed as increase in p21 expression at 10 uM after 18 hrs by Western blot analysis; format: functional, cell-based; method in brief: as §8
HCC827 [33] = assay: Induction of apoptosis in human HCC827 cells assessed as reduction in cyclin D1 expression at 10 uM after 18 hrs by Western blot analysis; format: functional, cell-based; method in brief: as §8
NCI-H929 [34] = assay: Induction of apoptosis in human NCI-H929 cells at 500 nM after 48 hrs by Annexin V/propidium iodide staining-based flow cytometric analysis relative to control; format: functional; method in brief: as §6
SCC-4 [35] = assay: Induction of apoptosis in human SCC4 cells at 500 nM after 48 hrs by Annexin V/propidium iodide staining-based flow cytometric analysis relative to control; format: functional; method in brief: as §6
HL-60 [36] = assay: Induction of autophagy in human HL60 cells assessed as increase in LC3B-2 levels at 10 uM after 105 mins in presence of lysosomal inhibitor chloroquine by immunoblot analysis; format: functional, cell-based; method in brief: as §4
[37] = Solubility of compound in pH 3 aqueous solution after 12 hrs by HPLC analysis; format: physicochemical
[38] = Solubility of compound in pH 7.4 aqueous solution after 12 hrs by HPLC analysis; format: physicochemical
Method in brief: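 Water solubility at pH 7.4 measured by HPLC analysis.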

B16-F1 = assay: Cytotoxicity against mouse B16-F1 cells assessed as reduction in cell survival at 0.1 to 10 uM after 18 hrs by MTT assay; format: functional, cell-based; method in brief: as §7

SMILES | Activity (HL-60 [1]) | inhibition (Tubulin (Homo sapiens) [2]) | solubility at 20 min, 15 µM [3] [µM] | IC50 (A2780) [nM] | IC50 [4] [nM] | Ratio IC50 [5] | IC50 (NIH3T3 [6]) [nM] | IC50 (NIH3T3 [7]) [nM] | Ratio IC50 [8] | Activity (NB-4 [9]) | Activity (HL-60 [14]) | Kb (Tubulin (Homo sapiens) [17]) [×10⁷ /M] | IC50 (SCC-4 [18]) [nM] | IC50 (NCI-H929 [19]) [nM] | IC50 (Ca9-22 [20]) [nM] | IC50 (Ca9-22 [21]) [nM] | IC50 (Ca9-22 [22]) [nM] | further results
CC(=O)OC1=C(c2ccc3c(c2)OCO3)Oc2cc3ccccc3cc2-n2cccc21 | Active | Active | 0.14 (≈ 0.0576 µg/mL) | 2050 | 7100 | 3.46 | 2780 | 2040 | 0.73 | Dose-dependent effect | Active | 2 |  |  |  |  |  | Activity (NB-4 [10]): Active; Activity (NB-4 [11]): inactive; Activity (NB-4 [12]): Active; Activity (HL-60 [13]): Active; Activity (HL-60 [15]): Active; inhibition (Tubulin (Homo sapiens) [16]): Active
CC(=O)OC1=C(c2ccccc2-c2ccccc2)Oc2ccccc2-n2cccc21 |  |  |  |  |  |  |  |  |  |  |  |  | 9370 | > 50000 | 8000 | 6300 | 4500 | Activity (SCC-4 [23]): >40%; Activity (Ca9-22 [24]): inactive
CC(=O)OC1=C(c2cccc3ccccc23)Oc2cc3ccccc3cc2-n2cccc21 | Active | Active | 0.62 (≈ 0.259 µg/mL) | 249 | 240 | 0.96 | 126 | 306 | 2.42 | Dose-dependent effect | Active | 4.4 | 160 | 376 | 210 | 170 | 83 | Activity (A549): Active; Activity (B16-F10): Active; Activity (PC-9 [25]): Active; Activity (HCC827 [26]): Active; Activity (HCC827 [27]): inactive; Activity (PC-9 [28]): Active; Activity (PC-9 [29]): Active; Activity (PC-9 [30]): Active; Activity (HCC827 [31]): Active; Activity (HCC827 [32]): Active; Activity (HCC827 [33]): Active; Activity (NCI-H929 [34]): >40%; Activity (SCC-4 [35]): >40%; Activity (HL-60 [36]): Active; solubility at 12 h [37]: 29.4 µM (≈ 12.3 µg/mL); solubility at 12 h [38]: 26 µM (≈ 10.9 µg/mL); Activity (B16-F1): Active
